Bioassay records deposited in PubChem by several laboratories.
NPY2 pot ag: human NPY-Y2 potentiation or agonism, primary screen. hit rate 0.45% among 220,000. activation, % at 3.6 µM. cells expressing NPY-Y2, potentiator/agonist read-out. P49146. AID 1359; in the data active means activation above about 27%;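 further: cells stimulated with NPY near EC25 plus isoproterenol at EC100; 0% = vehicle plus submaximal agonist and 100% = vehicle plus saturating agonist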
Target sequence (P49146 whole entry, looked up): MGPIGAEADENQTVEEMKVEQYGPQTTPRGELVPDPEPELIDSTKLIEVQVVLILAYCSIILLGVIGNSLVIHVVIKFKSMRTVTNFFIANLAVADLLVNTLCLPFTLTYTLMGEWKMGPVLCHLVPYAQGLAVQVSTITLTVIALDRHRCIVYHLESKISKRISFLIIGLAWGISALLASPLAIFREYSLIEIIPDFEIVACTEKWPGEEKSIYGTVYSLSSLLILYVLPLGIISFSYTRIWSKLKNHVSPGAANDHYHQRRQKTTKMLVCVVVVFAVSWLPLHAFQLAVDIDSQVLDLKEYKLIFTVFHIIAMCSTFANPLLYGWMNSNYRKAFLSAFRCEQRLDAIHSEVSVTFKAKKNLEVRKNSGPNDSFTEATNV
Measles CPE: protection of cells from measles virus; AID 841; protection (pct of control), % at 4 µM; hit rate 1.5% among 140,000; Measles virus-infected cells, CPE protection, absorbance; in the data active means protection mostly above about 24%, no sharp cut-off; inactive means mostly below about 26%
NPY-Y2 antag: NPY-Y2 (human) receptor antagonism; hit rate 0.99% among 140,000; P49146; NPY-Y2 expressing cells, antagonist mode; inhibition, % at 2.7 µM; in the data active means inhibition above about 17%;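 further: 0% = vehicle with agonist challenge and 100% = reference antagonist with challenge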
NPY Y1 blocker: NPY-Y1 (human) receptor antagonism; HEK293-CNG Y1 cells, membrane potential fluorescence; NPY at EC95, then isoproterenol; AID 1040; hit rate 1% among 200,000; inhibition, % at 3.6 µM;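 active means inhibition above the campaign mean inhibition of all tested compounds plus 3 SD, cut at about 20% in these data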;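 further: 0% = DMSO wells given NPY plus isoproterenol and 100% = isoproterenol alone without NPY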
Target sequence (P25929 whole entry, looked up): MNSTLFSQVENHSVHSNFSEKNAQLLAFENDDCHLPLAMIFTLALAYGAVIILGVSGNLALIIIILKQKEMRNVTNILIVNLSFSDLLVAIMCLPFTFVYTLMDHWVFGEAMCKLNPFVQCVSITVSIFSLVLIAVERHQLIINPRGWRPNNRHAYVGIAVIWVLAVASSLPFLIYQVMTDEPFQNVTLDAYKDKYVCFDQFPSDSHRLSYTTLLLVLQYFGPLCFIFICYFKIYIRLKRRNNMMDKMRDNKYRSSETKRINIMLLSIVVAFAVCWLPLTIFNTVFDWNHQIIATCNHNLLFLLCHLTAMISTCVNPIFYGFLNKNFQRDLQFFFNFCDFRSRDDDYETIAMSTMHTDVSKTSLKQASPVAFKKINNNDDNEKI
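Test system – HEK293 Y1/CNG channel cell line · Also added – NPY agonist 25 nM, then isoproterenol 1 µM plus Ro 20-1724 25 µM · Compound dosing – one concentration, 3.6 µM, in 0.4% DMSO · Schedule – compound incubation 1 h at room temperature, readout 45 min post-stimulation · Technique – fluorescence, membrane potential probe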
NPY1 pot ag: human NPY-Y1 potentiation or agonism, primary screen | P25929 | NPY-Y1 expressing cells, potentiator/agonist activation | activation, % at 3.6 µM | hit rate 0.37% among 220,000 | AID 1304; in the data active means activation above about 33%, passing the limit was not always enough;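 further: cells stimulated with NPY at EC10 then isoproterenol at EC100; 0% = low agonist plus stimulus and 100% = saturating agonist plus stimulus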
Rad51 HR inh: blocks human Rad51 in homologous recombination; AID 1385; inhibition, % at 10 µM; Q06609; hit rate 0.085% among 200,000; hRad51 DNA strand exchange, fluorescence dequenching;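 active means inhibition above 40% at the single screening dose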;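 further: 0% = DMSO control wells and 100% = blanks with heterologous ssDNA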
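Read-out basis: percent inhibition relative to plate controls and blanks / Assay system: human Rad51 nucleoprotein filaments preassembled on unlabelled ssDNA / Timing: filaments 15 min 37 °C, then compound 30 min / Control set: per-plate controls and blanks / Technique: fluorescence dequenching at 485/520 nm / Compound: 10 µM final, single point / Also added: Fluorescein- and BHQ1-tagged 47-mer duplex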
NPY-Y2 confirm: human NPY-Y2 potentiation or agonism, confirmation; shares compounds with NPY2 pot ag; cell-based NPY-Y2 potentiator/agonist assay; activation, % at 3.6 µM; hit rate 20% among 450; AID 1539; in the data active means activation above about 33%
NPY-Y1 potentiator: NPY-Y1 potentiation or agonism as NPY-Y2 counter-screen. Y1 HEK293-CNG cells, membrane potential fluorescence. hit rate 20% among 450. activation, % at 3.6 µM. shares compounds with NPY2 pot ag. AID 1651; in the data active means activation above about 45%;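 further: cells stimulated with submaximal NPY then isoproterenol with phosphodiesterase inhibitor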
NPY-Y1 ag 2: counter-screen for NPY-Y2 potentiators: agonists of human NPY-Y1; HEK293 Y1-CNGC, membrane potential fluorescence, agonism; hit rate 37% among 450; shares compounds with NPY2 pot ag; activation, % at 3.6 µM;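 active means activation above the mean of DMSO-only control wells plus 3 SD, cut at about 18% in these data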;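 further: cells stimulated with 1 µM isoproterenol plus the PDE inhibitor Ro 20-1724; 0% = isoproterenol with DMSO and no NPY and 100% = 40 nM NPY; Y1 agonists lower the membrane potential dye signal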
CNGC inhibitor: blocks CNG channel activity, counter-screen for NPY-Y2 potentiators; AID 1703; HEK293-CNG parental, isoproterenol cAMP, membrane potential fluorescence; hit rate 32% among 450; inhibition, % at 3.6 µM; shares compounds with NPY2 pot ag;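 active means inhibition above the control-well mean plus 3 SD of those wells, cut at about 22% in these data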;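 further: 0% = DMSO with isoproterenol and 100% = DMSO without isoproterenol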
NPY-Y2 ag 2: activates human NPY-Y2 receptor in potentiator counter-screen; shares compounds with NPY2 pot ag; hit rate 56% among 450; HEK293 Y2/CNGC cells, membrane potential fluorescence, agonist mode; activation, % at 3.6 µM;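 active means activation above the mean of solvent-only control wells plus 3 SD, cut at about 10% in these data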;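 further: cells stimulated by isoproterenol with no NPY added so direct agonism is tested; 0% = DMSO with isoproterenol alone and 100% = NPY at EC100 plus isoproterenol; agonism lowers probe fluorescence through less cAMP and CNG channel opening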
Starred values were filed as active, the others as inactive; nt = no result given. Most compounds without a hit are left out; they make up all but 2.8% or so of the library.

SMILES	NPY2 pot ag	Measles CPE	NPY-Y2 antag	NPY Y1 blocker	NPY1 pot ag	Rad51 HR inh	NPY-Y2 confirm	NPY-Y1 potentiator	NPY-Y1 ag 2	CNGC inhibitor	NPY-Y2 ag 2
N#C/C(=N\Nc1ccc(Cl)cc1)C(=O)c1ccsc1	59*	nt	nt	nt	36	19	13	-10	-5	-1	6
COC(=O)c1ccsc1NC(=O)C1=COCCO1	51*	20	0	-9	-4	3	-5	-3	-12	-9	-7
O=[N+]([O-])c1cc(Cl)cc(/C=N/Nc2nc3ccccc3s2)c1O	28*	nt	nt	-2	24	7	60*	68*	69*	63*	66*
CS(=O)(=O)NCc1nnc(SCc2ccc(C(F)(F)F)cc2)o1	102*	nt	nt	nt	1	nt	2	2	-1	-3	8
COc1ccc(NC(=O)c2cccc(S(=O)(=O)N(C)c3ccccc3)c2)cn1	-23	8	0	-2	-2	-2	nt	nt	nt	nt	nt
COc1ccc(NS(=O)(=O)c2ccc(NC(=O)c3ccc(CN4CCOCC4)cc3)cc2)cc1	24*	nt	nt	6	-4	nt	-8	-50	-31	-8	-5
CC(=O)NCC(=O)OCC(=O)c1ccc(Cl)cc1	-3	nt	nt	2	-8	-6	nt	nt	nt	nt	nt
Cc1ccc(S(=O)(=O)N2CCCN(S(=O)(=O)c3ccc(C)cc3)CC2)cc1	-1	3	1	-5	-4	-3	nt	nt	nt	nt	nt
CCCCOc1ccc(-c2nc(-c3cccnc3)no2)cc1	0	10	6	4	-6	-2	nt	nt	nt	nt	nt
O=C(Nc1ccc(Cl)cc1F)c1ccc(COc2c(F)c(F)c(F)c(F)c2F)o1	-20	48	16	15	-21	-6	nt	nt	nt	nt	nt
O=C(N1CCOCC1)N1CCN(C(=O)N2CCOCC2)CC1	10	nt	5	2	-28	nt	nt	nt	nt	nt	nt
O=Nc1c(O)n(Cc2c(Cl)cccc2Cl)c2ccccc12	34*	4	6	-4	24	2	8	2	14	-16	5
Fc1ccc(NC(=S)N2CCCN(c3ccc(C(F)(F)F)cn3)CC2)c(F)c1	43*	nt	nt	nt	24	9	2	-35	-24	-11	8
c1ccc(Oc2cc(-c3ccccc3)nc(-c3ccccc3)n2)cc1	-2	6	3	-5	3	nt	nt	nt	nt	nt	nt
Cc1ccc(Nc2nc(N/N=C/c3c[nH]c4ccccc34)nc(N3CCOCC3)n2)cc1	27*	23	-3	-6	31	13	41*	59*	33*	42*	44*
CC(C)C(=O)N1CCN(c2ccccc2NC(=S)NC(=O)c2cccs2)CC1	-5	nt	nt	9	-12	6	nt	nt	nt	nt	nt
CN(Cc1ccccc1)C(=O)COC(=O)c1cc(NS(=O)(=O)c2cccs2)ccc1O	35*	nt	nt	-7	25	-5	7	-10	-14	-1	-4
CC1(C)C=C(c2ccc(O)cc2)CC(C)(C)N1	36*	5	0	-2	23	-1	0	-1	-11	2	6
COC(=O)COc1ccc(S(=O)(=O)N2CCN(c3ccccc3F)CC2)cc1	36*	4	1	-6	21	4	35*	42	34*	25*	26*
Cc1ccc2[nH]c(=O)c(CNC(C)C)cc2c1	99*	6	0	-1	29	1	1	4	-6	2	8
CN(C)S(=O)(=O)Oc1cccc(C(=O)Nc2ccc(Cl)cc2)c1	48*	7	2	-9	40	0	-4	-36	-21	-12	-7
COc1cc(NC(=O)c2cc3ccccc3cc2O)c(OC)cc1Cl	58*	nt	nt	nt	31	-1	21	-8	-13	4	12*
CN(CCO)c1nc(N)c2c(N)nc3c(c2c1C#N)CC(=O)N3Cc1cccs1	40*	nt	nt	-1	28	5	-1	-4	-14	-10	-10
CC1=CC(=O)C(C(C)C)=C/C1=N/OS(=O)(=O)c1ccccc1	63*	nt	nt	nt	35	-9	26	9	2	11	22*
NS(=O)(=O)c1ccc(NC(=O)COC(=O)c2cc3ccccc3cc2O)cc1	14	nt	nt	nt	14	-4	nt	nt	nt	nt	nt
SMILES	NPY2 pot ag	Measles CPE	NPY-Y2 antag	NPY Y1 blocker	NPY1 pot ag	Rad51 HR inh	NPY-Y2 confirm	NPY-Y1 potentiator	NPY-Y1 ag 2	CNGC inhibitor	NPY-Y2 ag 2
Cc1sc2nc(SCc3ccc(C(=O)O)cc3)n(Cc3ccco3)c(=O)c2c1C	56*	nt	nt	nt	27	nt	24	29	32*	17	22*
CCC1C(c2ccccc2)N(C)C(c2ccccc2)CC1(O)c1ccccc1 (centres undefined)	-18	nt	nt	7	-14	-6	nt	nt	nt	nt	nt
Cc1ccc(-c2nc3ccccc3n3c(C)nnc23)cc1	3	3	-1	1	8	-1	nt	nt	nt	nt	nt
Cc1ccc2[nH]c(C)c(/C=N/Nc3nc4ccccc4s3)c2c1	38*	3	-5	-12	30	4	42*	53*	31*	38*	39*
Nc1c(C(=O)NCCN2CCOCC2)c2nc3ccccc3nc2n1-c1ccc2c(c1)OCO2	21	5	-2	-4	-16	-5	nt	nt	nt	nt	nt
Cc1[nH]c2ccccc2c1/C=N/NC(=O)c1cccc(S(=O)(=O)Nc2cccc(C(F)(F)F)c2)c1	42*	nt	nt	-3	39	5	41*	60*	46*	35*	40*
Cc1ccc(CNC(=O)Cn2cc(C(F)(F)F)ccc2=O)cc1	-11	6	4	10	-9	4	nt	nt	nt	nt	nt
O=C(Nc1ccc(Br)cc1)c1ccc(F)c(S(=O)(=O)NCc2cccs2)c1	36*	4	0	-3	-11	-10	0	-27	-24	-10	-2
Cc1cc(-c2nn(-c3ccccc3F)cc2CNCCc2cnc[nH]2)c(C)s1	-22	nt	nt	14	7	nt	nt	nt	nt	nt	nt
O=[N+]([O-])c1ccc(N2CCN(S(=O)(=O)c3ccccc3)CC2)c2cccnc12	-4	nt	nt	-4	10	1	nt	nt	nt	nt	nt
COc1ccc(/C=c2/sc3n(c2=O)C(c2ccccc2OC)C2=C(N=3)c3ccccc3CC2)cc1O (centres undefined)	36*	5	1	-9	21	-7	12	25	18*	16	9
